Screening results: PubChem BioAssay, several laboratories
Shown are actives, neighbours in structure and some others; about 2.1% of the full set was active somewhere.
thrombin 1536: human alpha-thrombin inhibitors, primary screen, counter-screen for coagulation protease inhibitor project, biochemical, 1536-well, fluorogenic AMC substrate; Prothrombin (Homo sapiens), P00734; Boc-VPR-AMC fluorogenic substrate cleavage; inhibition, % at 5 µM; 220,000 compounds, 0.26% hits; AID 1046, 2008;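 active means inhibition at or above 40%; inactive means inhibition below 40%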
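Test system: human alpha-thrombin; medium: pH 7.5 Tris-saline with Tween 20; times: reaction at room temperature; signal: AMC fluorescence at 355 nm excitation and 460 nm emission; also added: Boc-VPR-AMC substrate, 15 µM final; dosing: one concentration per compound, 5 µM, with 0.2% DMSO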
hK5 inh: human KLK5 protease inhibitors, primary screen, biochemical, 1536-well | Kallikrein-5 (Homo sapiens), Q9Y337 | recombinant hK5, fluorogenic AMC substrate cleavage | inhibition, % at 5 µM | 210,000 compounds, 0.59% hits;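 active means inhibition of 40% or more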
FXIa inh: human FXIa protease inhibitors, primary screen, biochemical, 1536-well. Coagulation factor XI (Homo sapiens), P03951. purified FXIa, Boc-Glu-Ala-Arg-AMC fluorogenic substrate. inhibition, % at 5 µM. 220,000 compounds, 0.14% hits. AID 798, 2007;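 active means inhibition of at least 40%; inactive means inhibition below 40%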;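 further: fluorescence of freed AMC excited at 355 nm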
EP2 modulator: EP2 receptor modulators, cAMP readout, primary screen, cell-based, HTRF cAMP, PGE2 stimulation; Prostaglandin E2 receptor EP2 subtype (Homo sapiens), P43116; EP2-expressing cells, cAMP HTRF FRET, PGE2 co-stimulation; induction, % at 25 µM; 260,000 compounds, 0.83% hits; AID 940, 2007;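 active means compounds whose cAMP rise, as percent of the full-agonist control response, exceeds 60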;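 further: rat C6 glioma line stably carrying human EP2 under a CMV promoter; the protocol text gives 20 µM as final concentration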
FXIIa inh: human FXIIa protease inhibitors, primary screen, biochemical, 1536-well. Coagulation factor XII (Homo sapiens), P00748. purified FXIIa, Boc-QGR-AMC fluorogenic substrate, 2 h. inhibition, % at 5 µM. 220,000 compounds, 0.3% hits; in the data active means inhibition above about 40%
Target sequence (P00748 20-372 limits assumed): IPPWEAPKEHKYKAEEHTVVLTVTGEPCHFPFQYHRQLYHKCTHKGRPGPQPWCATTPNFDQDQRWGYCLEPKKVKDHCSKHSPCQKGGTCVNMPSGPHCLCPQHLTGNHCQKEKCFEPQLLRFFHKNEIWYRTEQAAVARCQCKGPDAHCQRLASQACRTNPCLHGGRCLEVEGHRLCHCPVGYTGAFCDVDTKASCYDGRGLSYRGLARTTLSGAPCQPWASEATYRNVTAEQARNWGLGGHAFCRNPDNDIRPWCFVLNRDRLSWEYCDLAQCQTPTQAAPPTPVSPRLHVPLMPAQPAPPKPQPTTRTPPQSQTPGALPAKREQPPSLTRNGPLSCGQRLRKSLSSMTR
Target sequence (P00748 373-615 limits assumed): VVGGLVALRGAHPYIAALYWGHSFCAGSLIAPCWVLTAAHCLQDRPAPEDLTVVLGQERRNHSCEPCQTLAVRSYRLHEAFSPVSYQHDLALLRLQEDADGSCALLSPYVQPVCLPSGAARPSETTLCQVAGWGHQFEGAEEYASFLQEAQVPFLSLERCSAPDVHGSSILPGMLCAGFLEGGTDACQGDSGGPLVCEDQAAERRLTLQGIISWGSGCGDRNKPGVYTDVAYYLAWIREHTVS
EP2 antag: human EP2 receptor antagonists, primary screen, TR-FRET cAMP, C6 glioma cells; 260,000 compounds, 0.52% hits; C6 glioma cells expressing human EP2; cells stimulated with saturating PGE2; inhibition, % at 25 µM;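 active means percent inhibition above 40 after rounding to a whole number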;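 further: rat C6 glioma host cells with rolipram phosphodiesterase inhibitor present; the protocol text gives 20 µM as final concentration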
Numbers stand for hits; - = inactive; . = no result shown.

SMILES	thrombin 1536	hK5 inh	FXIa inh	EP2 modulator	FXIIa inh	EP2 antag
CCC(=O)N1CCN(c2ccc(NC(=O)COc3cccc(C)c3)cc2)CC1	.	.	.	-	.	-
CCC(=O)N1CCc2cc(S(=O)(=O)CCC(=O)NCc3ccc4c(c3)OCO4)ccc21	-	40.7	-	-	-	.
COC(=O)Cc1[nH]nc2c1C(c1ccccc1F)C(C#N)=C(N)O2 (stereo not given)	.	.	.	-	.	-
CCOc1cc(C2C(C#N)=C(N)OC3=C2C(=O)CCC3)ccc1OCc1ccccc1C#N (stereo not given)	.	.	.	-	.	-
CC1=NN(C(=O)COc2ccc(C)c(C)c2)C(O)(c2ccc(Cl)cc2)C1 (stereo not given)	-	-	-	-	-	-
Cc1ccc(CN(CCCn2ccnc2)Cc2cccn2-c2cccc(F)c2)o1	.	.	.	62	.	-
Cc1oc(C(C)(C)C)cc1C(=O)Nc1ccc2c(c1)OCCO2	-	40	-	-	-	.
O=c1cc(CN2CCN(c3ccc(F)cc3)CC2)c2cc3c(cc2o1)CCCC3	-	40.3	-	-	-	-
O=C1C=C(N2CCN(c3ccccn3)CC2)C(=O)c2c(O)ccc(O)c21	.	.	.	-	.	66
O=C(OCc1ccccc1)/C(=C/c1cccc2ccccc12)NC(=O)c1ccccc1	-	47	-	-	-	-
Cc1ccc2c(c1)cc(CN(C(=O)c1ccccc1F)C1CCCC1)c1nnnn12	.	.	.	-	.	-
O=C(COc1ccccc1Cl)Nc1ccc2c(c1)OCCO2	-	-	-	64	-	-
Cc1ccc2nc(NC(=O)CSCC(=O)OCC(=O)c3ccc(Br)cc3)sc2c1	92	-	-	-	-	.
CCCC(=O)NC(=S)Nc1ccc(Cl)cn1	-	111.7	-	-	-	-
CCC(C)(C)NC(=O)CSc1nc(Cc2ccccc2)nc2ccccc12	.	.	.	-	.	-
O=C(O)CC(Cc1ccccc1)c1ccc2c(c1)OCO2 (stereo not given)	-	-	-	-	-	.
COc1ccc(C2SCC(=O)N2c2c(C)n(C)n(-c3ccccc3)c2=O)cc1 (stereo not given)	-	-	-	-	-	-
Cc1ccc2[nH]c(=O)c(CN(Cc3nnnn3C3CCCC3)CC3CCCO3)cc2c1 (stereo not given)	.	.	.	-	.	-
O=C(COc1ccc(Cl)cc1Cl)Nc1cccc(NC(=O)c2cccs2)c1	.	.	.	-	.	-
COc1ccc(CC(=O)n2nc(-c3ccccc3)nc2NCc2ccco2)cc1	92.8	-	-	-	-	.
COC(=O)c1c(NC(=O)COc2ccc(Cl)cc2Cl)sc(C(=O)N2CCCC2)c1C	.	.	.	-	.	-
CN(C)CCCn1c2c3ccccc3ccc2c2oc(=O)c3ccccc3c21	.	.	.	-	.	74
Cc1cccc(CN2CCN(CC(=O)N3CCCC3)C2=O)c1	-	-	43	-	-	-
O=C(c1cccc(Cl)c1)N1CCN(Cc2ccccc2F)CC1	-	94	-	-	-	-
CC(CC(=O)O)CC(=O)Nc1cc(C(F)(F)F)cc(C(F)(F)F)c1 (stereo not given)	-	50	-	-	-	-
SMILES	thrombin 1536	hK5 inh	FXIa inh	EP2 modulator	FXIIa inh	EP2 antag
CCn1c(COc2ccc(C)cc2)nnc1SCC(=O)Nc1sc(C)c(C)c1C#N	.	.	.	-	.	-
N=C1/C(=C\c2ccc(OC(=O)c3ccco3)cc2)C(=O)N=C2SC=NN12	-	58	-	-	-	-
O=C1[C@H]2[C@@H]3c4ccccc4[C@H]([C@H]2C(=O)N1c1ccc(OCc2ccccc2)cc1)[n+]1ccccc13	.	.	.	-	.	42.0
COc1ccc(OCc2nnc(SCC(N)=O)n2C)cc1	.	.	.	-	.	-
CCOc1ccc(NS(=O)(=O)c2ccc(NC(=S)NC(=O)C(C)C)cc2)cc1	-	52	-	-	-	-
CCOC(=O)CSc1nnc2c3ccccc3nc(C(C)(C)C)n12	.	.	.	-	.	-
C=CCn1c(SCC(=O)Nc2ccc(C)cc2)nnc1-c1ccncc1	.	.	.	-	.	-
Cc1cc(NC(=O)c2ccc(Cl)c(Cl)c2)ccc1NC(=O)c1ccco1	.	.	.	-	.	-
O=C(C1CCC1)N1CCC[C@@H](Cn2nc(-c3cccs3)ccc2=O)C1	.	.	.	-	.	-
